According to ChEMBL document CHEMBL1139840, “Design and synthesis of glycoside inhibitors of glioma and melanoma growth” (2007):

Columns and labels:
[1] = Antimitotic activity against human U373 cells by [3H]thymidine incorporation assay; assay type: functional, U-373MG ATCC; conditions: U373 MG, read-out: ID50 (the source's name)
C6 = assay: Antimitotic activity against rat C6 cells by [3H]thymidine incorporation assay; assay type: functional; conditions: C6, 24 h, read-out: ID50 (the source's name)
Outline: (§1)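 Cells seeded at 1 × 10⁴/well in DMEM with 10% FCS and left 6 h to attach, then serum-starved 36 h. Compounds added in DMEM with 1% FCS, in triplicate, for 24 h. A 6 h [³H]thymidine pulse (0.5 µCi/well) followed, then SDS lysis and scintillation counting. % inhibition was scaled between 10% FCS (high) and serum-free (low) controls. ID₅₀ came from sigmoidal fits of triplicate dose-response data.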

A-375 = assay: Antimitotic activity against human A375 cells by [3H]thymidine incorporation assay; assay type: functional; conditions: A-375, 24 h, read-out: ID50 (the source's name); outline: as §1
[2] = Antimitotic activity against rat stromal cells by [3H]thymidine incorporation assay; assay type: functional; conditions: read-out: ID50 (the source's name)

SMILES	IC50 [1] [µM]	IC50 (C6) [µM]	IC50 (A-375) [µM]	IC50 [2] [µM]
CCCCCCCCCCCCCCCCO[C@H]1O[C@H](COCC(O)CO)[C@@H](O)[C@H](O)[C@H]1NC(=O)CCCCCCCCCCCCCCC (mixture of isomers)	3.3	2.6	9.3	
CCCCCCCCCCCCCCCCO[C@H]1O[C@H](COCC(O)CO)[C@@H](O)[C@H](O)[C@H]1NC(=O)CCCC (stereo not given in full)	4.6		3	
CCCCCCCCCCCCCCCCO[C@H]1O[C@H](COCC(CO)(CO)COS(=O)(=O)O)[C@@H](O)[C@H](O)[C@H]1NC(=O)CCCC	3.2	11	2.3	
C=CCCC(=O)N[C@H]1[C@@H](OCCc2ccccc2)O[C@H](CO)[C@@H](O)[C@@H]1O	> 50	> 50	> 50	
CC(=O)N[C@H]1[C@@H](OCc2ccccc2)O[C@H](CO)[C@@H](O)[C@@H]1O	> 50	> 50	> 50	
CC(=O)N[C@H]1[C@@H](OCCCCc2ccccc2)O[C@H](CO)[C@@H](O)[C@@H]1O	> 50	> 50	> 50	
CCCCCCCCCCCCCCCCO[C@H]1O[C@H](COCC(CO)(CO)CO)[C@@H](O)[C@H](O)[C@H]1NC(=O)CCCC	27.3	18.3	17	
C=CCCC(=O)N[C@H]1[C@@H](OCCCCCCCCCCCCCCCC)O[C@H](CO)[C@@H](O)[C@@H]1O	> 50	> 50	> 50	
CCCCC(=O)N[C@H]1[C@@H](OCCc2ccccc2)O[C@H](COCC(CO)(CO)CO)[C@@H](O)[C@@H]1O	> 50	> 50	> 50	
CC(=O)N[C@H]1[C@@H](OCCc2ccccc2)O[C@H](CO)[C@@H](O)[C@@H]1O	> 50	> 50	> 50	
CCCCCCCC/C=C\CCCCCCCC(=O)N[C@H]1[C@@H](OCCCCCCCC)O[C@H](COS(=O)(=O)O)[C@@H](O)[C@@H]1O	12.6	5.6	15.6	
C=CCCC(=O)N[C@H]1[C@@H](OCCc2ccccc2)O[C@H](CO)[C@@H](O)[C@@H]1OS(=O)(=O)O	> 50	> 50	> 50	
CCCCCCCCO[C@H]1O[C@H](CO)[C@@H](O)[C@H](O)[C@H]1NC(C)=O	> 50	> 50	> 50	
CCCCCCCC/C=C\CCCCCCCCO[C@H]1O[C@H](CO)[C@@H](O)[C@H](O)[C@H]1NC(C)=O	4.6	1.3	4.8	10
CCCCCCCC/C=C\CCCCCCCC(=O)N[C@H]1[C@@H](OCCCCCCCC)O[C@H](COCC(CO)(CO)CO)[C@@H](O)[C@@H]1O	20.6	11.9	13.3	
CCCCCCCCCCCCCCCCO[C@H]1O[C@H](COC[C@@H](O)CO)[C@@H](O)[C@H](O)[C@H]1NC(=O)CCCC	5.6		3.4	
CCCCCCCC/C=C\CCCCCCCCO[C@H]1O[C@H](COS(=O)(=O)O)[C@@H](O)[C@H](O)[C@H]1NC(C)=O	13	13	0.6	40
CCCCCCCCCCCCCCCCO[C@H]1O[C@H](CO)[C@@H](O)[C@H](O)[C@H]1NC(C)=O	> 50	13	29.3	
CCCCC(=O)N[C@H]1[C@@H](OCCc2ccccc2)O[C@H](COCC(CO)(CO)COS(=O)(=O)O)[C@@H](O)[C@@H]1O	6.7	8.6	9.3	
CCCCCCCCO[C@H]1O[C@H](CO)[C@@H](O)[C@H](O)[C@H]1NC(=O)c1ccccc1	> 50	> 50	> 50	
C=CCCC(=O)N[C@H]1[C@@H](OCCCCCCCCCCCCCCCC)O[C@H](CO)[C@@H](O)[C@@H]1OS(=O)(=O)O	33	22.6	7.2	
C=CCCC(=O)N[C@H]1[C@@H](OCCc2ccccc2)O[C@H](COS(=O)(=O)O)[C@@H](O)[C@@H]1O	> 50	> 50	> 50	
CCCCCCCC/C=C\CCCCCCCC(=O)N[C@H]1[C@@H](OCCCCCCCC)O[C@H](CO)[C@@H](O)[C@@H]1OS(=O)(=O)O	15.6	5.4	16	
CCCCCCCC/C=C\CCCCCCCC(=O)N[C@H]1[C@@H](OCCCCCCCC)O[C@H](CO)[C@@H](O)[C@@H]1O	13.3	12	6	
CCCCCCCCCCCCCCCCO[C@H]1O[C@H](COC[C@H](O)CO)[C@@H](O)[C@H](O)[C@H]1NC(=O)CCCC	4.9		2.2	
CCCCC(=O)N[C@H]1[C@@H](OCCc2ccccc2)O[C@H](COCC(O)CO)[C@@H](O)[C@@H]1O (mixture of isomers)	> 50	> 50	> 50	
CCCCCCCC/C=C\CCCCCCCCO[C@H]1O[C@H](CO)[C@@H](O)[C@H](OS(=O)(=O)O)[C@H]1NC(C)=O	9.6	12.3	2.1	
